From ChEMBL document CHEMBL1212742 (2010) come the findings set out here.

≈ marks a conversion by molar mass, not a printed value.

Holding throughout (type): functional
The subject of assay [1] is Mycobacterium tuberculosis. The assay can be described thus: Antimicrobial activity against Mycobacterium tuberculosis 16C14 harboring embB445 CAG-CGG(Gln-Arg) mutation in embCAB gene after 4 weeks by 7H agar proportion method. In short, it runs like this: (§1)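 EMB MIC by 7H10 agar proportion for clones selected from M. tuberculosis strain 210. About 10^9 cells from liquid culture (OD600 ~1.5, resuspended in 7H9) were plated on 7H10 with EMB at 8, 16 or 32 µg/ml final, incubated 37°C for 4 weeks. Colonies were subcultured in EMB-free 7H9 before testing, and embCAB was genotyped.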

The subject of assay [2] is Mycobacterium tuberculosis. The experiment in a line: Antimicrobial activity against Mycobacterium tuberculosis 32C1 harboring embB445 CAG-CGG(Gln-Arg) mutation in embCAB gene after 4 weeks by Bactec 460TB method. The method, boiled down:
(§2)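 EMB MIC by radiometric Bactec 460TB liquid method for clones from strain 210. The clones were selected on 7H10 containing 8, 16 or 32 µg/ml EMB final (~10^9 cells plated, 37°C, 4 weeks), then subcultured in 7H9 without EMB before MIC testing. embCAB was genotyped.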

Assay [3] has as its system Mycobacterium tuberculosis. The assay can be described thus: Antimicrobial activity against Mycobacterium tuberculosis NJT210CGG harboring embB497 CAG-CGG(Gln-Arg) mutation in embB gene after 4 weeks. The method, boiled down: (§3)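 Isogenic embB mutants made by allelic exchange in strain 210. PCR-built fragments carried the codon of interest; double-crossover colonies were screened by molecular beacon assay and confirmed by direct embB sequencing. MICs of EMB, INH and RIF were determined by radiometric Bactec 460TB and 7H10 agar proportion, alongside parent 210.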

The subject of assay [4] is Mycobacterium tuberculosis. The experiment in a line: Antimicrobial activity against Mycobacterium tuberculosis harboring mutation in embB306 gene after 4 weeks.
For assay [5], the system named is Mycobacterium tuberculosis. The experiment in a line: Antimicrobial activity against Mycobacterium tuberculosis NJT210TCC harboring embB406 GGC-TCC(Gly-Ser) mutation in embB gene after 4 weeks. The method, boiled down: as §3
In assay [6] the test system is Mycobacterium tuberculosis. The experiment in a line: Antimicrobial activity against Mycobacterium tuberculosis 16C7 harboring embB445 CAG-CGG(Gln-Arg) mutation in embCAB gene after 4 weeks by Bactec 460TB method. The method, boiled down: as §2
In assay [7] the test system is Mycobacterium tuberculosis. The assay can be described thus: Antimicrobial activity against Mycobacterium tuberculosis NJT210GAC harboring embB406 GGC-GAC(Gly-Asp) mutation in embB gene after 4 weeks. In short, it runs like this:
as §3

The subject of assay [8] is Mycobacterium tuberculosis. The assay can be described thus: Antimicrobial activity against Mycobacterium tuberculosis 32C5 harboring embB324 GGC-CGC(Gly-Arg) mutation in embCAB gene after 4 weeks by 7H agar proportion method. The method, boiled down: as §1
For assay [9], the system named is Mycobacterium tuberculosis. The experiment in a line: Antimicrobial activity against Mycobacterium tuberculosis NJT210TGC harboring embB406 GGC-TGC(Gly-Cys) mutation in embB gene after 4 weeks. In short, it runs like this: as §3
Assay [10] relates to Mycobacterium tuberculosis. The assay can be described thus: Antimicrobial activity against Mycobacterium tuberculosis 16C11 harboring embB397 CCG-TCG(Pro-Ser) mutation in embCAB gene after 4 weeks by 7H agar proportion method. The method, boiled down:
as §1

In assay [11] the test system is Mycobacterium tuberculosis. The experiment in a line: Antimicrobial activity against Mycobacterium tuberculosis 16C11 harboring embB397 CCG-TCG(Pro-Ser) mutation in embCAB gene after 4 weeks by Bactec 460TB method. In short, it runs like this: as §2
For assay [12], the system named is Mycobacterium tuberculosis. The assay can be described thus: Antimicrobial activity against Mycobacterium tuberculosis 16C16 harboring embB1024 GAC-AAC(Asp-Asn) mutation in embCAB gene after 4 weeks by Bactec 460TB method. In short, it runs like this: as §2
Assay [13] has as its system Mycobacterium tuberculosis. The assay can be described thus: Antimicrobial activity against Mycobacterium tuberculosis 16C9 harboring embB497 CAG-CGG(Gln-Arg) mutation in embCAB gene after 4 weeks by Bactec 460TB method. The method, boiled down: as §2
Assay [14] concerns Mycobacterium tuberculosis. The assay can be described thus: Antimicrobial activity against Mycobacterium tuberculosis 32C5 harboring embB324 GGC-CGC(Gly-Arg) mutation in embCAB gene after 4 weeks by Bactec 460TB method. The method, boiled down:
as §2

In assay [15] the test system is Mycobacterium tuberculosis. The experiment in a line: Antimicrobial activity against Mycobacterium tuberculosis 32C3 harboring embB497 CAG-CGG(Gln-Arg) mutation in embCAB gene after 4 weeks by Bactec 460TB method. In short, it runs like this: as §2
The test system of assay [16] is Mycobacterium tuberculosis. The experiment in a line: Antimicrobial activity against Mycobacterium tuberculosis 32C1 harboring embB445 CAG-CGG(Gln-Arg) mutation in embCAB gene after 4 weeks by 7H agar proportion method. The method, boiled down: as §1
In assay [17] the test system is Mycobacterium tuberculosis. The experiment in a line: Antimicrobial activity against Mycobacterium tuberculosis 16C16 harboring embB1024 GAC-AAC(Asp-Asn) mutation in embCAB gene after 4 weeks by 7H agar proportion method. In short, it runs like this: as §1
In assay [18] the test system is Mycobacterium tuberculosis. The assay can be described thus: Antimicrobial activity against Mycobacterium tuberculosis 16C14 harboring embB445 CAG-CGG(Gln-Arg) mutation in embCAB gene after 4 weeks by Bactec 460TB method. The method, boiled down:
as §2

Assay [19] relates to Mycobacterium tuberculosis. The assay can be described thus: Antimicrobial activity against Mycobacterium tuberculosis 8C5 harboring embC13 CGG-CTG(Arg-Leu) mutation in embCAB gene after 4 weeks by Bactec 460TB method. In short, it runs like this:
as §2

The subject of assay [20] is Mycobacterium tuberculosis. The experiment in a line: Antimicrobial activity against Mycobacterium tuberculosis 32C4 harboring embB497 CAG-CGG(Gln-Arg) mutation in embCAB gene after 4 weeks by Bactec 460TB method.
In assay [21] the test system is Mycobacterium tuberculosis. The experiment in a line: Antimicrobial activity against Mycobacterium tuberculosis 8C7 harboring embB445 CAG-CGG(Gln-Arg) mutation in embCAB gene after 4 weeks by 7H agar proportion method. The method, boiled down: as §1
Assay [22] concerns Mycobacterium tuberculosis. The assay can be described thus: Antimicrobial activity against Mycobacterium tuberculosis 8C7 harboring embB445 CAG-CGG(Gln-Arg) mutation in embCAB gene after 4 weeks by Bactec 460TB method. The method, boiled down: as §2
Assay [23] deals with Mycobacterium tuberculosis. The assay can be described thus: Antimicrobial activity against Mycobacterium tuberculosis 16C15 harboring embB497 CAG-CGG(Gln-Arg) mutation in embCAB gene after 4 weeks by Bactec 460TB method. The method, boiled down: as §2
Assay [24] deals with Mycobacterium tuberculosis. The assay can be described thus: Antimicrobial activity against Mycobacterium tuberculosis NJT210GCC harboring embB406 GGC-GCC(Gly-Ala) mutation in embB gene after 4 weeks. In short, it runs like this: as §3
The test system of assay [25] is Mycobacterium tuberculosis. The assay can be described thus: Antimicrobial activity against Mycobacterium tuberculosis 32C2 harboring embB497 CAG-CGG(Gln-Arg) mutation in embCAB gene after 4 weeks by Bactec 460TB method. The method, boiled down:
as §2

For assay [26], the system named is Mycobacterium tuberculosis. The assay can be described thus: Antimicrobial activity against Mycobacterium tuberculosis 8C5 harboring embC13 CGG-CTG(Arg-Leu) mutation in embCAB gene after 4 weeks by 7H agar proportion method. The method, boiled down: as §1

With `CC[C@@H](CO)NCCN[C@@H](CC)CO` [ETHAMBUTOL], the MIC (commonly the lowest concentration that inhibits growth of the organism) in [1] was 16 µg/mL (≈ 78.3 µM); in assay [2], 2 µg/mL (≈ 9.79 µM); in assay [3] it was 12 µg/mL (≈ 58.7 µM); in assay [4] it was >20 µg/mL; in assay [5], 6 µg/mL (≈ 29.4 µM); in assay [6], 8 µg/mL (≈ 39.2 µM). In addition, the minimum inhibitory concentration (MIC) stood at 7 µg/mL (≈ 34.3 µM) in [7]; 8 µg/mL (≈ 39.2 µM) in assay [8]; 7 µg/mL (≈ 34.3 µM) in [9]; 8 µg/mL (≈ 39.2 µM) in [10]; 5 µg/mL (≈ 24.5 µM) in [11]; 3 µg/mL (≈ 14.7 µM) in assay [12]. For the same compound, the MIC is 12 µg/mL (≈ 58.7 µM) in [13]; 8 µg/mL (≈ 39.2 µM) in [14]; 12 µg/mL (≈ 58.7 µM) in assay [15]; 6 µg/mL (≈ 29.4 µM) in [16]; 8 µg/mL (≈ 39.2 µM) in [17]; 8 µg/mL (≈ 39.2 µM) in [18]. Further, the minimal inhibitory concentration (MIC) was 4 µg/mL (≈ 19.6 µM) in assay [19]; 4 µg/mL (≈ 19.6 µM) in [20]; 4 µg/mL (≈ 19.6 µM) in [21]; 2 µg/mL (≈ 9.79 µM) in assay [22]; 12 µg/mL (≈ 58.7 µM) in assay [23]; 7 µg/mL (≈ 34.3 µM) in assay [24]. Besides, the MIC worked out at 12 µg/mL (≈ 58.7 µM) in assay [25] and 8 µg/mL (≈ 39.2 µM) in assay [26].
Turning to `NNC(=O)c1ccncc1` [ISONIAZID], the MIC in assay [3], in assay [5], in assay [7], in assay [9] and in assay [24] was 0.05 µg/mL (≈ 0.365 µM) each time.
Take `CO[C@H]1/C=C/O[C@@]2(C)Oc3c(C)c(O)c4c(O)c(c(/C=N/N5CCN(C)CC5)c(O)c4c3C2=O)NC(=O)/C(C)=C\C=C\[C@H](C)[C@H](O)[C@@H](C)[C@@H](O)[C@@H](C)[C@H](OC(C)=O)[C@@H]1C` [RIFAMPIN]: the MIC in assay [3], in assay [5], in [7], in assay [9] and in assay [24] was 0.05 µg/mL (≈ 0.0608 µM) in each case.
